The text below walks through data of ChEMBL document CHEMBL1142155, “Human beta-defensins kill Candida albicans in an energy-dependent and salt-sensitive manner without causing membrane disruption” (2007).

Molecules are shown by their SMILES. Calls of active or inactive are those of the source. No cut-off for these calls is given here.

For assay [1], the system named is Candida albicans. Description: Induction of membrane permeabilization in Candida albicans assessed as calcein release at 0.8 uM after 90 min. The assay is classed as functional. In short, it runs like this: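 Early-stationary yeast washed in 10 mM NaPB, loaded at 10⁷/ml with 5 μM (final) calcein-AM for 2 h at room temperature, then washed four times; 10⁶ cells given 0.8 μM hBD-3 or 32 μM Hst 5. Fluorescence (ex 485/em 530 nm) read every 5 min for 90 min. Percent release = (I_r − I_bkg)/(I_int − I_bkg) × 100, where I_int comes from boiling 10 min. Mean ± SD of three experiments.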

For assay [2], the system named is Candida albicans. Nature of the assay: Induction of ATP efflux in Candida albicans CAF4-2 at 1 uM. The class given is functional, organism-based. In short, it runs like this: (§1)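 10⁴ C. albicans cells given 31 μM Hst 5 or 1 μM hBD-3, with or without 2 h pretreatment in 1 mM NaN₃. Extracellular ATP read by luminometry at 0, 5, 15, 30, 45 and 60 min. Values come from per-experiment ATP standard curves, as pmol ATP per 10⁴ cells.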

The test system of assay [3] is Candida albicans. Nature of the assay: Induction of ATP efflux in Candida albicans CAF4-2 at 1 uM in presence of 1 mM sodium azide. The assay is classed as functional, organism-based. In short, it runs like this:
as §1

Regarding `CC[C@H](C)C(NC(=O)CN)C(=O)N[C@H](C(=O)N[C@@H](CC(N)=O)C(=O)N[C@H](C(=O)N[C@@H](CC(C)C)C(=O)N[C@@H](CCC(N)=O)C(=O)N[C@@H](CCCCN)C(=O)N[C@@H](Cc1ccc(O)cc1)C(=O)N[C@@H](Cc1ccc(O)cc1)C(=O)N[C@@H](CS)C(=O)N[C@@H](CCCNC(=N)N)C(=O)N[C@H](C(=O)N[C@@H](CCCNC(=N)N)C(=O)NCC(=O)NCC(=O)N[C@@H](CCCNC(=N)N)C(=O)N[C@@H](CS)C(=O)N[C@@H](C)C(=O)N[C@H](C(=O)N[C@@H](CC(C)C)C(=O)N[C@@H](CO)C(=O)N[C@@H](CS)C(=O)N[C@@H](CC(C)C)C(=O)N1CCC[C@H]1C(=O)N[C@@H](CCCCN)C(=O)N[C@@H](CCC(=O)O)C(=O)N[C@@H](CCC(=O)O)C(=O)N[C@@H](CCC(N)=O)C(=O)N[C@H](C(=O)NCC(=O)N[C@@H](CCCCN)C(=O)N[C@@H](CS)C(=O)N[C@@H](CO)C(=O)N[C@H](C(=O)N[C@@H](CCCNC(=N)N)C(=O)NCC(=O)N[C@@H](CCCNC(=N)N)C(=O)N[C@@H](CCCCN)C(=O)N[C@@H](CS)C(=O)N[C@@H](CS)C(=O)N[C@@H](CCCNC(=N)N)C(=O)N[C@@H](CCCNC(=N)N)C(=O)N[C@@H](CCCCN)C(=O)N[C@@H](CCCCN)C(=O)O)[C@@H](C)O)[C@@H](C)CC)C(C)C)C(C)C)[C@@H](C)O)[C@@H](C)CC` (stereo partly drawn), the Activity with Candida albicans [1] is 24.2%. Also, in the assay with Candida albicans [2], the result was Active. Moreover, in the assay on Candida albicans [3], the outcome was inactive.
